Measurements from the EternaBench riboswitch data.

System: MS2 coat protein
Experiment: apparent Kd, MS2 coat protein; higher = weaker binding; RNA-MaP array
Outline: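 Designed RNAs were transcribed on an Illumina sequencing chip from sequenced DNA templates. They were incubated at room temperature with fluorescently labeled MS2 coat protein at 1.5 nM to 3 μM, for 0.8–1.5 h at the lowest to 10–20 min at the highest concentrations, in Tris-HCl pH 7.5 buffer with KCl, MgCl2, BSA, DTT, tRNA and Tween20, with or without input ligand. Apparent Kd is the median of per-cluster binding-curve fits. Designs measured on fewer than 10 clusters were excluded.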

[1] = designed as: ON switch for flavin mononucleotide, no ligand
[2] = ligand present: flavin mononucleotide, designed as: ON switch for flavin mononucleotide
[3] = designed as: OFF switch for flavin mononucleotide, no ligand
[4] = ligand present: flavin mononucleotide, designed as: OFF switch for flavin mononucleotide

Sequence | apparent Kd [3] | apparent Kd [4] | other results
GGCCAGGCAGCGGCCGCCACUUAGUGGGCCGAAUGUCCUUUGCUGAACAUGAGGAUCACCCAUGUAAGGACCGGGCUGUUCCGCA | – | – | apparent Kd (designed as: OFF switch for tryptophan, no ligand): 30.5 nM; apparent Kd (ligand present: tryptophan, designed as: OFF switch for tryptophan): 69.5 nM
CGUUAAGAACAGAAGGCCGAGAUAAUGUUCAGCGGAGGAUAUGUGGAAGAUAGAACAUGAGGAUCACCCAUGUCAACUAGUACC | – | – | apparent Kd [1]: 6.01 nM; apparent Kd [2]: 5.82 nM
UCGUUGCCAUGAGGAUAUCGUGUCAAGACAGGCAAGUGACCGUACAUGAGGAUCACCCAUGUAAACGAGAAGGCAUAGUCAUGG | 17 nM | 13.9 nM | –
GUAGUGCUAAGAGGAUAUACGUUCUGCACAUGAGGAUCACCCAUGUACAAGGAGCCCAACCGGCGGUAGAAGGCUUUGACAGGA | – | – | apparent Kd [1]: 17.4 nM; apparent Kd [2]: 11.3 nM
GGGCGACUGCAAGGAUAUCUCGAAGUGAGUGGCAGAGAAGGUGCACGUACAUGAGGAUCACCCAUGUGAACUUAUUGGUCAAGG | 25.2 nM | 21.9 nM | –
AGUGGUGGGAAGGAUAUCUUCCGGCGUUAGCCUAGAGAAGGUCCCACAUGAGGAUCACCCAUGUUGACAUCGGU | 373 nM | 183 nM | –
AAGCCACAUGAGGAUCACCCAUGUGAGGAUAUUCAUCUAGAUCAACAAGACACGGAUAGAAGAAGGCACGGUGG | 14 nM | 29.5 nM | –
UCUAUACAUGAGGAUCACCCAUGUCAGGAUAUAAGCACCGGGCGAUUGUCACGCGGCCUUAGAAGGGACAGGAA | 17.4 nM | 28.8 nM | –
GUAGCUGAGUGUGAUACCAGAAACGACGUCCUUUAUCAUAACAUGAGGAUCACCCAUGUCUUCCCUUGGCAGCACUUUUCGGUCU | – | – | apparent Kd (designed as: OFF switch for theophylline, no ligand): 36.9 nM; apparent Kd (ligand present: theophylline, designed as: OFF switch for theophylline): 64.8 nM
CGUAGGAUCGUGGAUACCAGUACCGCCCACGACAUGAGGAUCACCCAUGUAGGUAAUCUUUACCCUUGGCAGCCAUUUUUUUCUG | – | – | apparent Kd (designed as: ON switch for theophylline, no ligand): 45.6 nM; apparent Kd (ligand present: theophylline, designed as: ON switch for theophylline): 52.9 nM
GGCGCUACGCCGGUACAUGAGGAUCACCCAUGUCCAUAUGUAAGAAGGUCUGGCGGGACGACAAAGAAGGAUAUUACAGAUUGC | – | – | apparent Kd [1]: 33.7 nM; apparent Kd [2]: 24.9 nM
CGUCUACAUGAGGAUCACCCAUGUCAGGAUAUACACCAACAACCUUCGCGAGAUAGGUGUAGAAGGGACGGGUA | 8.76 nM | 13.5 nM | –
CUUUAACAUGAGGAUCACCCAUGUCCGAUGAAUUUAGGAUAUCGCAUUGGUCGUAUGAGGCGAGAAGGAAAUUGUC | – | – | apparent Kd [1]: 28.4 nM; apparent Kd [2]: 12.8 nM
ACAUCGAGGCGAGGAUAUAUGACAUGAGGAUCACCCAUGUCUGCGUGAUCGUCGAACAAAUGUUCAUAGAAGGCGCUAGAAAUG | 112 nM | 20.6 nM | –
UCAAUUGAGGUCAAGGAUAUCUAGAAACAGACAUGAGGAUCACCCAUGUGCACAGCAUAAACGAGAGAGAAGGUGAGGCAUAUUGA | – | – | apparent Kd [1]: 42.7 nM; apparent Kd [2]: 26.5 nM
ACAGUACAUGAGGAUCACCCAUGUAGAAGAUGCUCAGGAUAUUGUGAGUCAGGUUAUGUACAAGAAGGGAGGCACG | – | – | apparent Kd [1]: 25.4 nM; apparent Kd [2]: 14.1 nM
CUAAAGGAUGAAGGAUAUUUGAGUGACACGCAGAAAGAAGGUCAAGCUUACAUGAGGAUCACCCAUGUGCGUGAGUGCAGGUGC | 14.4 nM | 13.3 nM | –
ACUGAGUAAGGAUAUCCAUCAUACUAACGACGCGGAAAGAAGGAGAAGGUACAUGAGGAUCACCCAUGUGAAAA | 12.3 nM | 11.1 nM | –
UGUUUUAAAGAGGAUAUGACAACGGUUCCACCGUCAGAAGGCUUUACAUGAGGAUCACCCAUGUACUGGAGUGA | 17.3 nM | 81.9 nM | –
UCGUCACAUGUUAGGAUAUUGCUAGGAUCCUAGAACAAGAAGGAACAUGAGGAUCACCCAUGUCAGUGAAUCAU | 23 nM | 36 nM | –
CAUGUACUAGGAUAUACAAUCACUCGUCAGGCAGCGUUAACACAUGAGGAUCACCCAUGUAGAAGGAGUUUAAA | 8.74 nM | 8.2 nM | –
